Measurements taken from ChEMBL document CHEMBL1131066, “2-Substituted aminopyrido[2,3-d]pyrimidin-7(8H)-ones. structure-activity relationships against selected tyrosine kinases and in vitro and in vivo anticancer activity” (J Med Chem, 1998).
“And” between values parts separate entries of the source, which are not always exact repeats. Equal entries are not always repeated.

How the values were obtained:
Mus musculus [1] = experiment: Difference in days for treated (T) and control (C) PDGF-transfected mouse fibroblast tumors to reach 750 mg in mice at 100 mg/kg peroral dose, days 1-15 administration; type: functional; details: route intraperitoneal, in the assay text read “intraperitoneal” for “peroral”
In short: (§1)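 Nude mice (NCr nu/nu), 18–22 g, 6–8 per group, randomized and implanted with serially passaged tumor fragments in the right axilla on day 0. Dosed by average cage weight. Vehicle was 50 mM sodium lactate buffer, pH 4.0, or a 0.5% methyl cellulose suspension for one compound. Cisplatin was given in saline. T − C is the difference in days for treated and control tumors to reach 750 mg.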

C6 [2] = experiment: (§2) Inhibition of C6 cell proliferation in sulforhodamine B assay; type: functional, cell-based; details: Rattus norvegicus
In short: (§3)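 C6 rat glioma cells (F10 Ham's, 15% horse serum, 2.5% fetal calf serum) seeded and allowed 24 h to attach, then given serial 2-fold compound dilutions; 4 d at 37 °C, 5% CO2; growth read by sulforhodamine B staining. IC50; mean of two experiments, each in triplicate.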

SK-OV-3 [3] = experiment: Difference in days for treated (T) and control (C) SKOV-3 cell tumors to reach 750 mg in mice at 200 mg/kg ip dose, days 20-34 administration; type: functional; details: route intraperitoneal; in short: as §1
[4] = target: Epidermal growth factor receptor (Homo sapiens, UniProt P00533); experiment: Inhibitory concentration was evaluated against epidermal growth factor receptor (EGFr) tyrosine kinase
[5] = target: Proto-oncogene tyrosine-protein kinase Src (Homo sapiens, UniProt P12931); experiment: Inhibition of c-Src tyrosine kinase
In short: (§4)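 Recombinant kinases (PDGFr-β, FGFr-1, c-Src), enzyme inhibition IC50. Mean of at least two separate determinations, each done in triplicate; replicate values typically varied under 30%.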

C6 [6] = experiment: C6 glioma cell growth in soft agar with continuous treatment; type: functional, cell-based; details: Rattus norvegicus
In short: (§5)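 C6 rat glioma cells (F10 Ham's with 15% horse serum, 2.5% fetal calf serum) exposed 3 days to a concentration series, then plated in soft agar with compound still present at the same concentration; colonies stained and counted after two weeks. IC50; mean of two experiments, each in duplicate.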

[7] = target: T1, Platelet-derived growth factor receptor (PDGFr) (Rattus norvegicus, UniProt P20786+Q05030); experiment: Inhibition of Platelet-derived growth factor receptor autophosphorylation in C6 cells; type: functional, cell-based
In short: (§6)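 Serum-starved 24 h (C6 rat glioma; PDGF-B-transfected NIH3T3), incubated 2 h with a range of concentrations, then stimulated 5 min with 25 ng/mL PDGF-BB. Lysates or immunoprecipitates Western blotted with antiphosphotyrosine antibody, ECL detection. IC50.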

[8] = target: Proto-oncogene tyrosine-protein kinase Src (Gallus gallus, UniProt P00523); experiment: Inhibition of avian c-Src tyrosine kinase
COLO 205 [9] = experiment: Weight change of COLO 205 cell tumors in mice at 200 mg/kg ip dose, days 14-28 administration; type: functional, Mus musculus; details: route intraperitoneal
In short: (§7)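 Tumor-bearing nude mice (NCr nu/nu, 18–22 g, 6–8 per group) were implanted in the right axilla with tumor fragments on day 0 and dosed by average cage weight. Vehicle was 50 mM sodium lactate pH 4.0, or 0.5% methyl cellulose suspension; cisplatin was given in saline. Host body weight change is given as the maximum treatment-related weight loss.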

NIH3T3 = experiment: Inhibition of NIH3T3 proliferation by sulforhodamine B assay; type: functional, cell-based, Mus musculus; details: nih3t3
[10] = target: T2, Platelet-derived growth factor receptor beta (Mus musculus, UniProt P05622); experiment: Inhibition of Platelet-derived growth factor receptor (PDGFr); in short: as §4
C6 [11] = experiment: C6 cell growth in soft agar with discontinued treatment; type: functional, cell-based, Rattus norvegicus; details: Rattus norvegicus, C6
In short: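 C6 rat glioma cells given 3-day exposure to a concentration series, then washed free of inhibitor and plated in drug-free soft agar; colonies stained and counted after two weeks. IC50; mean of two experiments, each in duplicate.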

[12] = target: T1, Platelet-derived growth factor receptor (PDGFr); experiment: Inhibition of PDGF-induced autophosphorylation of PDGF-R in C6 cells
C6 [13] = experiment: Weight change of C6 glioma tumor cells in mice at 100 mg/kg peroral dose, days 1-15 administration; type: functional, organism-based; set-up: dose 100 mg/kg; details: Mus musculus; in short: as §7
[14] = target: T3, Platelet-derived growth factor receptor (Mus musculus, UniProt P05622+P26618); experiment: (§8) Inhibition of Platelet-derived growth factor receptor autophosphorylation in NIH3T3 cells; type: functional, cell-based; in short: as §6
HT-29 [15] = experiment: Weight change of HT-29 cell tumors in mice at 200 mg/kg ip dose, days 15-29 administration; type: functional, Mus musculus; details: route intraperitoneal; in short: as §7
SK-OV-3 [16] = experiment: Weight change of SK-OV-3 cell tumors in mice at 200 mg/kg peroral dose, days 20-34 administration; type: functional; details: route intraperitoneal, in the assay text read “intraperitoneal” for “peroral”
C6 [17] = experiment: C6 glioma cell growth in soft agar with discontinued treatment; type: functional, cell-based; details: Rattus norvegicus
In short: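 C6 rat glioma cells (F10 Ham's, 15% horse serum, 2.5% fetal calf serum) exposed to a range of concentrations for 3 days, washed free of inhibitor, plated in drug-free soft agar. Colonies stained and counted after two weeks. IC50; mean of two experiments, each in duplicate.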

HT-29 [18] = experiment: Difference in days for treated (T) and control (C) HT-29 cell tumors to reach 750 mg in mice at 200 mg/kg ip dose, days 15-29 administration; type: functional, Mus musculus; details: route intraperitoneal; in short: as §1
C6 [19] = experiment: Difference in days for treated (T) and control (C) C6 glioma cell tumors to reach 750 mg in mice at 100 mg/kg peroral dose, days 1-15 administration; type: functional, Mus musculus; details: route oral; in short: as §1
HT-29 [20] = experiment: Net reduction in tumor burden between first and last treatments of HT-29 cell tumors in mice at 200 mg/kg ip dose, days 15-29 administration; type: functional, Mus musculus; details: route intraperitoneal
In short: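 NCr nu/nu nude mice (18–22 g, 6–8 per group, randomized) had tumor fragments, kept by serial passage in nude mice, implanted in the right axilla on day 0. Mice were dosed by average cage weight on the listed days, over a range from toxic to ineffective doses. Vehicle was 50 mM sodium lactate pH 4.0 or 0.5% methyl cellulose suspension. Net log cell kill was taken between first and last treatments.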

COLO 205 [21] = experiment: Difference in days for treated (T) and control (C) COLO 205 cell tumors to reach 750 mg in mice at 200 mg/kg ip dose, days 14-28 administration; type: functional, Mus musculus; details: route intraperitoneal; in short: as §1
Mus musculus [22] = experiment: Net reduction in tumor burden between the first and last treatments of PDGF-transfected fibroblast cells in mice at 100 mg/kg intraperitoneal dose, days 1-15 administration
C6 [23] = experiment: C6 cell growth in soft agar with continuous treatment; type: functional, cell-based, Rattus norvegicus; details: Rattus norvegicus, C6; in short: as §5
[24] = target: T3, Platelet-derived growth factor receptor; experiment: as §8; type: functional, cell-based; in short: as §6; remark: listed apart in the source
C6 [25] = experiment: as §2; type: functional, cell-based, Rattus norvegicus; details: Rattus norvegicus, C6; in short: as §3
[26] = target: T2, Platelet-derived growth factor receptor beta; experiment: Inhibitory concentration was evaluated against Platelet-derived growth factor receptor beta (PDGFr) tyrosine kinase

T2 sequence (P05622 whole entry): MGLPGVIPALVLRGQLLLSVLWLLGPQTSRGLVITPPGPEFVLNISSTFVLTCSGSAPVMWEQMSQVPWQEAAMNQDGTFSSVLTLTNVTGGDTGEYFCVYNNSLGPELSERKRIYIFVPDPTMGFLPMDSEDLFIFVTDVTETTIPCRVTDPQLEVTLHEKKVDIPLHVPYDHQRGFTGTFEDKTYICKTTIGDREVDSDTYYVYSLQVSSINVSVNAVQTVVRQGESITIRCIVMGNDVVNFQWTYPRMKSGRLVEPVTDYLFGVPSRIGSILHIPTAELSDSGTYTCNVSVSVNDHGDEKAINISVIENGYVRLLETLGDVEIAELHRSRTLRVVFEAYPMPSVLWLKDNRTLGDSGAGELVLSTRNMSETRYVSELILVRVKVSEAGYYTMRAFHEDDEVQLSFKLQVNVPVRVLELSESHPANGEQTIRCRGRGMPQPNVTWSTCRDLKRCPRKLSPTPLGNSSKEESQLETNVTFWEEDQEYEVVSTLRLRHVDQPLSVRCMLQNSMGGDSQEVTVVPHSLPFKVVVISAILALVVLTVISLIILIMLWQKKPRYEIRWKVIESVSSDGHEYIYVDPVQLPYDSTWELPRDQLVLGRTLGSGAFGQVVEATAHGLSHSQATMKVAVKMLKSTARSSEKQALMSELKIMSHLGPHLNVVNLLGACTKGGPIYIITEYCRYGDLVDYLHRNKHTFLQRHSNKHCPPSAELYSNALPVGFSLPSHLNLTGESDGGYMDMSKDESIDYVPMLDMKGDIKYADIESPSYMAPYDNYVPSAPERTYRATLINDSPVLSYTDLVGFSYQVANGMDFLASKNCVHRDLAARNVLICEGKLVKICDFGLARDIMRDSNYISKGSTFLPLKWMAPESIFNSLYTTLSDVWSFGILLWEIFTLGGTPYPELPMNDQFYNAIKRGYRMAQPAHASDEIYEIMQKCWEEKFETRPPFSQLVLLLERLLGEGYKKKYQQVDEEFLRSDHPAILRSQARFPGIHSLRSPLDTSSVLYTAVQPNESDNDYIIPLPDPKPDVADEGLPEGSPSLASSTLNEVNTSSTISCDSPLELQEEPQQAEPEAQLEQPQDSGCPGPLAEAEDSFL
Chain of Epidermal growth factor receptor (P00533 whole entry): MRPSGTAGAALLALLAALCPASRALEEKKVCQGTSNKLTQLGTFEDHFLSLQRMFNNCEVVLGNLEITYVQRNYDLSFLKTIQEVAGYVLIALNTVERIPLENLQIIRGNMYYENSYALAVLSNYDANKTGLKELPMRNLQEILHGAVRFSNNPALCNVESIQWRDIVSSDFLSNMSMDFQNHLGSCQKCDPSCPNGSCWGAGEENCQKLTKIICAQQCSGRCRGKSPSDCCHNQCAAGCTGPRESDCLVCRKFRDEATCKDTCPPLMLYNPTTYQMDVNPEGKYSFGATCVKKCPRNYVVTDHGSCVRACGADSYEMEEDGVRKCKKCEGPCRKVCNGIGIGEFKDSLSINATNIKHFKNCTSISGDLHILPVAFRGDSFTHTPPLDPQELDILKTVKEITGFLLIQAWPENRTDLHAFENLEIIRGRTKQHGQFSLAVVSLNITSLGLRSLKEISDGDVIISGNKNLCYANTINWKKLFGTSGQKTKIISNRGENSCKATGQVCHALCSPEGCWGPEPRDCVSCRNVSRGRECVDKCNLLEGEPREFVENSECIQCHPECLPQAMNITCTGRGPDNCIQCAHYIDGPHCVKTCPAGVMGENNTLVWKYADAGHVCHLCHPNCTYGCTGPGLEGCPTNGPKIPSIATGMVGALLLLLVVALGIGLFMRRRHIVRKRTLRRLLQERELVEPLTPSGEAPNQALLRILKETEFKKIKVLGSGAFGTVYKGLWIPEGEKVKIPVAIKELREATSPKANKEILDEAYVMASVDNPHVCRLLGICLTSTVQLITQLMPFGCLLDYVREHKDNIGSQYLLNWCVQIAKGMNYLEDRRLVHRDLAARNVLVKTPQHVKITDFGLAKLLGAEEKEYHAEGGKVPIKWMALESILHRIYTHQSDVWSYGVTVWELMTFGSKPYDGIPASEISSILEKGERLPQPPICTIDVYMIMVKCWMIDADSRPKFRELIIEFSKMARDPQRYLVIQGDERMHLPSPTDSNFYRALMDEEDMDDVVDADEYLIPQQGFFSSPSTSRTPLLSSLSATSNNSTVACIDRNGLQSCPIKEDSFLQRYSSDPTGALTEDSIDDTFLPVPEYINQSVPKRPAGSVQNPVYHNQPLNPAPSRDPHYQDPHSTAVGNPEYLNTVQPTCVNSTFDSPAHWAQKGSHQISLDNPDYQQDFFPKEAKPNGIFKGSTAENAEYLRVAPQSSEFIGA
Chain of Proto-oncogene tyrosine-protein kinase Src (Homo sapiens, UniProt P12931) (P12931 2-536 limits assumed): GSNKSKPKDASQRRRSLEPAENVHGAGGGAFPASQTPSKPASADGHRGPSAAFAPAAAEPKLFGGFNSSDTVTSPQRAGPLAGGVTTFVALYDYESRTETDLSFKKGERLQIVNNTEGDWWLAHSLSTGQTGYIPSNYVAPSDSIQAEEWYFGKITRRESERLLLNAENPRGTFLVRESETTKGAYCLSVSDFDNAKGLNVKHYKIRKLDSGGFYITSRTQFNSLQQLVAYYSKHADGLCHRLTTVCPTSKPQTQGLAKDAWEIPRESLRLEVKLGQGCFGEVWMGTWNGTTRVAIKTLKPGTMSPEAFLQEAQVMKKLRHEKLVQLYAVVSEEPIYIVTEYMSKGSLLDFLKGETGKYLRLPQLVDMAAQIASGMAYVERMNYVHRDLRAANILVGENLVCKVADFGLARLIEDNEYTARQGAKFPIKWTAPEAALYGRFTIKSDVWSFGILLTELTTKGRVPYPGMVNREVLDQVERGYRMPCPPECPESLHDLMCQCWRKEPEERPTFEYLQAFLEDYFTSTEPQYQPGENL

Cn1c(=O)c(-c2c(Cl)cccc2Cl)cc2cnc(Nc3ccccc3)nc21
T-C (Mus musculus [1]): 1.7 days | IC50 (C6 [2]): 1800 nM | T-C (SK-OV-3 [3]): -0.4 days | IC50 [4]: 260 nM | IC50 [5]: 17 nM | IC50 (C6 [6]): 1100 nM | IC50 [7]: 38 nM | IC50 [8]: 20 nM | Weight change (COLO 205 [9]): -2 g | IC50 (NIH3T3): 105 nM and 410 nM | IC50 [10]: 400 nM | IC50 (C6 [11]): 2900 nM | IC50 [12]: 38 nM | Weight change (C6 [13]): Weight gain | IC50 [14]: 20 nM | Weight change (HT-29 [15]): -2 g | Weight change (SK-OV-3 [16]): -2 g | IC50 (C6 [17]): 2900 nM | T-C (HT-29 [18]): 1.1 days | T-C (C6 [19]): -1.1 days | Net cell kill (HT-29 [20]): -0.5 log10 | T-C (COLO 205 [21]): -3.2 days | Net cell kill (Mus musculus [22]): -2.1 log10 | IC50 (C6 [23]): 1100 nM | IC50 [24]: 20 nM | IC50 (C6 [25]): 1800 nM | IC50 [26]: 400 nM
